Data set [1] addresses Human PDE10A2 (Homo sapiens, UniProt Q9Y233). Put plainly: PDE10A fluorescence polarization. The format is biochemical.
Data set [2] concerns the target T1, PDE10A (Rattus norvegicus, UniProt Q9QYJ6).
T1 sequence (Q9QYJ6 1-794): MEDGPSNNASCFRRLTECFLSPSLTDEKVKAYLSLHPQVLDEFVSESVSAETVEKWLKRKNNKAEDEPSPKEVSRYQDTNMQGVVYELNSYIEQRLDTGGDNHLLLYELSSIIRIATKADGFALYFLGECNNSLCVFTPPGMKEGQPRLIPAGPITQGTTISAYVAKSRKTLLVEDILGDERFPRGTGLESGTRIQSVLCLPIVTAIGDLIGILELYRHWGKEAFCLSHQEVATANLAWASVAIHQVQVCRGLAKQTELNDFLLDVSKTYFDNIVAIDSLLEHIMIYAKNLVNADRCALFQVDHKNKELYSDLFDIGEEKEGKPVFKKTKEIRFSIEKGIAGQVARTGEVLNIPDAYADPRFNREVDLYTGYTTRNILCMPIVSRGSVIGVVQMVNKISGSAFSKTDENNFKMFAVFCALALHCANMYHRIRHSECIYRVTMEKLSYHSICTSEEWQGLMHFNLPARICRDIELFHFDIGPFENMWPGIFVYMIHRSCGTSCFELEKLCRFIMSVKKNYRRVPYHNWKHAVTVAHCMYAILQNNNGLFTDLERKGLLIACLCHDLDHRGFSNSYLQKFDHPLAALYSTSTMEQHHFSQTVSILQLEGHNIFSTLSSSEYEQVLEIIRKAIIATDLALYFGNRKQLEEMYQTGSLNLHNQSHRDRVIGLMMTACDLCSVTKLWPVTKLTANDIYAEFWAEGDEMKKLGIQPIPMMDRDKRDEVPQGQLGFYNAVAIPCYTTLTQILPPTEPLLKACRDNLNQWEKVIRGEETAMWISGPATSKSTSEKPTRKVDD
Kind of data set: In vivo PDE10A enzyme occupancy in rat striatum with [3H]MK-8193. Set-up: species or system Wistar–Hannover rats.

For data set [3], the system named is 5-strain Ames test. Kind of data set: Microbial mutagenesis assay. The format is cell-based.
Data set [4] can be described thus: Passive permeability. Particulars: not told. It is filed as in vitro ADME.
The target in data set [5] is full length human PDE10A2 (Homo sapiens, UniProt Q9Y233). Put plainly: Surface plasmon resonance binding kinetics. The following applies: SPR. (In general: SPR reads the build-up and loss of mass on a sensor chip optically.)
full length human PDE10A2, sequence (Q9Y233 715-1055): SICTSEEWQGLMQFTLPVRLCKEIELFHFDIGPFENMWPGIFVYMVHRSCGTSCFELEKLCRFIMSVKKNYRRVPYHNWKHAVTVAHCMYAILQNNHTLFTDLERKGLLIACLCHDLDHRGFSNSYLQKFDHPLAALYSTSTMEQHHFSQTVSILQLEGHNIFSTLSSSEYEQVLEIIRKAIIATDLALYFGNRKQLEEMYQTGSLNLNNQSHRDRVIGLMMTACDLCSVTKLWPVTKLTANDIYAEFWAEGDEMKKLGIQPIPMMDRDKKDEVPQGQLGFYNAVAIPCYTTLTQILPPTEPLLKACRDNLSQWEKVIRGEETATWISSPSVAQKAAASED
In data set [6] the test system is circulating levels of prolactin. Put plainly: Circulating prolactin in rats. The format is in vivo. Particulars: data not shown.
Data set [7] deals with MK-801-induced locomotor activity in rats. Put plainly: MK-801-induced psychomotor. It is filed as in vivo. The following applies: MK-801 model, striatal occupancy derived from plasma exposures.
Data set [8] relates to catalepsy in the rats. Put plainly: Catalepsy in rats. The format is in vivo. Particulars: compared with atypical antipsychotics, data not shown.
Data set [9] deals with Chinese hamster ovary cells. Kind of data set: Assay for chromosomal aberrations. It is filed as cell-based.
Data set [10] concerns acute episode of schizophrenia. Particulars: patients experiencing an acute episode of schizophrenia; cited from earlier work.
The subject of data set [11] is novel objection recognition in rats. Kind of data set: Novel objection recognition assay. The format is in vivo. Particulars: for novel objection recognition: rats, vs vehicle, p <0.05. The procedure, abridged: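 Rats dosed orally with test compound; donepezil 0.56 mg/kg as reference. Plasma was taken 1 h post dose at the end of the behavioral study (n = 4/group). Striatal PDE10A occupancy was derived from these end-of-study plasma exposures. Significance was tested against vehicle.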

Data set [12] can be described thus: Weight gain in rats. The following applies: data not shown. The format is in vivo.
The subject of data set [13] is other PDE enzyme families (PDE1–PDE11). Kind of data set: PDE selectivity over the other PDE enzyme families. It is filed as biochemical. The following applies: tables 1 and 2; over other PDEs.
Data set [14] addresses Iks (Homo sapiens, UniProt P51787). Kind of data set: Ion channel profile, Iks. It is filed as cell-based.

Each structure is given as a SMILES string.

Human PDE10A2, sequence (Q9Y233 267-1055): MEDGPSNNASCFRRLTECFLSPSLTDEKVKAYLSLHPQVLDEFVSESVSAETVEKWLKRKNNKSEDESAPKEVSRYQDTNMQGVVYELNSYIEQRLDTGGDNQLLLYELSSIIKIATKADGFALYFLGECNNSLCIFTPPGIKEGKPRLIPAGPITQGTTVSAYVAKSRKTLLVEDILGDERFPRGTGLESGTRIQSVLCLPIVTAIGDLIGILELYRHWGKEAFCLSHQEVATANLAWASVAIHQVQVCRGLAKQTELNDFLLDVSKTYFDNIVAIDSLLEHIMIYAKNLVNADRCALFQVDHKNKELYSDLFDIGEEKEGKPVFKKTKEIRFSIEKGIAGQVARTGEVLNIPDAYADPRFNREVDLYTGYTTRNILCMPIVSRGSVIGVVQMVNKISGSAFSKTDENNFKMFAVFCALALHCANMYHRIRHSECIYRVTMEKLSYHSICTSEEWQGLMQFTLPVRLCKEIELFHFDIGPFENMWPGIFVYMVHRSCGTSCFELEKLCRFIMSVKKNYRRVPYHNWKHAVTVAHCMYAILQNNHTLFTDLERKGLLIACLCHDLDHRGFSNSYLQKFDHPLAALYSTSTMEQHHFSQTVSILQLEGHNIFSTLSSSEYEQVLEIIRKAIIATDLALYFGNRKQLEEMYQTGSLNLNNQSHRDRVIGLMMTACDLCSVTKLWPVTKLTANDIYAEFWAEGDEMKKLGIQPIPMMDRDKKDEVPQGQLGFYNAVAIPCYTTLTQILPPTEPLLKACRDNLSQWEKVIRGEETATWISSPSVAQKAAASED
Iks, sequence (P51787 whole entry): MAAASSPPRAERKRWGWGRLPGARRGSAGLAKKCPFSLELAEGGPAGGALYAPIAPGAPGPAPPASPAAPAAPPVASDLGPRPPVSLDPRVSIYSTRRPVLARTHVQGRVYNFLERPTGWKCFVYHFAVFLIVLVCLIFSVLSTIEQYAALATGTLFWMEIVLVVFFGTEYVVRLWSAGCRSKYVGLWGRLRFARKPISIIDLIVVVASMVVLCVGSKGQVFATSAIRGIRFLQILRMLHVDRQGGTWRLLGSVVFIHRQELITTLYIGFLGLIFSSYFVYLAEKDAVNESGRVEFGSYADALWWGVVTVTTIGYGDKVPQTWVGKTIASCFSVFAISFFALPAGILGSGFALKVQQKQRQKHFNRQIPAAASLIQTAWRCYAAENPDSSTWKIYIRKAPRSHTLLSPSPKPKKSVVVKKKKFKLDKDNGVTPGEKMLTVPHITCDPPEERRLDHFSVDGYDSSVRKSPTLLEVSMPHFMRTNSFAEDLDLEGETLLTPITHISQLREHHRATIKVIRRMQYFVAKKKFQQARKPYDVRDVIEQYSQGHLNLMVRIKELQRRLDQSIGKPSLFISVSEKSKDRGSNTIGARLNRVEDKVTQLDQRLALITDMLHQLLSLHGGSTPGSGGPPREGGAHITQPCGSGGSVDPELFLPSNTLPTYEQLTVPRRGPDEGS

As for `Cc1c(Cl)nc(C2CC2)nc1Cl` [Compound 1], in [1], the “LBE (ligand binding efficiency)” value stood at 0.57.
The EC50 is the concentration at which the effect is half-maximal. As a reminder, the Papp is a coefficient for how fast a substance crosses the barrier. The low end stands for poor permeation, the high end for ready permeation. By IC50 is commonly meant the concentration that inhibits the measured activity by half. A higher IC50 goes with weaker potency. Regarding `Cc1ccc([C@H]2C[C@@H]2COc2cc(NCc3nnc(C)s3)nc(C)n2)nc1` [Compound 18, 2-Methyl-N-((5-methyl-1,3,4-thiadiazol-2-yl)methyl)-6-(((1S,2S)-2-(5-methylpyridin-2-yl)cyclopropyl)methoxy)pyrimidin-4-amine], in data set [2], the EC50 was found to be 52 nM. Besides, the “maximal enzyme occupancy in the rat striatum” value in data set [2] (PO, higher plasma concentrations) was “full enzyme occupancy”. Further, the “microbial mutagenesis (5-strain Ames test)” value in data set [3] is given as “negative”. In data set [4], the Papp fell in the range of 35.4 to 42.6 ×10⁻⁶ cm/s. In data set [5], the on-rate is ~8.0 × 10^7 M^–1·s^–1 and the reversibility of binding entry was “completely reversible”. The “in vitro half-life on the enzyme” value in data set [5] (25 °C) was about 6.7 min. Moreover, the “effect on circulating levels of prolactin” value in data set [6] is reported as “lack of effect”. Further, the “enzyme occupancy at which efficacy was observed (and above)” value in data set [7] is reported as “approximately 25%”. Besides, in data set [8], the “therapeutic window between antipsychotic-like effects and catalepsy” value is “larger therapeutic window”. Moreover, the “chromosomal aberrations in Chinese hamster ovary cells” value in [9] is “negative”. For the same compound, the “antipsychotic efficacy, initial proof of concept” value in [10] is given as “evidence for antipsychotic efficacy”. Moreover, the “enzyme occupancy at which significant effects were achieved (and above)” value in data set [11] (novel objection recognition, striatal occupancy derived from plasma exposures) is listed as “approximately 29%”. Further, the novel objection recognition result in [11] (0.16 and 0.25 mg/kg PO) was “efficacious”. Also, the novel objection recognition result in data set [11] (0.16 and 0.25 mg/kg PO, listed as MK-8189 (18)) is listed as “significantly improved recognition”. For the same compound, in data set [1], the “LBE (ligand binding efficiency)” value was found to be 0.54 and the “LLE (ligand-lipophilicity efficiency)” value is given as 7.8. Moreover, the weight gain entry in data set [12] is given as “reduced weight gain”. Besides, the PDE selectivity in data set [13] is > 500,000. The compound further had an IC50 in data set [14] of over 30000 nM.
For `COc1cc2c(cc1OC)C(=O)C(CC1CCN(Cc3ccccc3)CC1)C2` (stereo not shown) [donepezil, reference compound], the novel objection recognition result in [11] (positive control 0.56 mg/kg) was “significantly improved recognition”.

The values are drawn from article PMC9884086 (Journal of Medicinal Chemistry, 2023).
